Compound activity (PubChem BioAssay)
CHO parental Ca: counter-screen: ATP calcium response change in parental CHO cells; parental CHO-K1, ATP-induced calcium, Fluo-8 fluorescence; inhibition, % at 5.6 µM; actives 0.63% (n = 330,000); AID 463079;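 active = inhibition above that plate's mean sample inhibition plus 3 SD, cut at about 26% in these data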;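 note: 0% = ATP-challenged DMSO wells and 100% = DMSO wells without ATP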
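Test system: parental CHO cells; detection: calcium-sensitive Fluo-8 fluorescence; evaluation: percent inhibition of calcium signal; also added: ATP as calcium-mobilizing challenge; repeats: one well per compound; control set: ATP-challenged DMSO wells low, unchallenged DMSO wells high; compound: single nominal dose of 5.6 µM per compound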
OX1R antag-1: antagonists of human orexin 1 receptor (OX1R); O43613; AID 485270; actives 1.8% (n = 330,000); OX1R-expressing cells, FRET antagonist read-out; inhibition, % at 6.6 µM; in the data active = inhibition mostly above about 38%, no sharp cut-off; inactive = mostly below about 40%;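 note: 0% = agonist challenge alone and 100% = reference antagonist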
OX1R antag-2: human HCRTR1 antagonism; O43613; CHO/OX1R cells, Fluo-8 calcium fluorescence, orexin A; inhibition, % at 5 µM; actives 0.43% (n = 330,000); AID 434989;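 active = inhibition above its plate's threshold, mean inhibition of all tested compounds on the plate plus 3 SD, cut at about 37% in these data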;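 note: 0% = orexin A challenge wells and 100% = SB-334867-A antagonist wells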
TAAR1 antagonist: antagonists of human TAAR1 | Q96RJ0 | CHO RD-HGA16 TAAR1, Fluo-8 calcium fluorescence, antagonist | inhibition, % at 3 µM | actives 1.5% (n = 360,000) | AID 624466;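 active = inhibition above a per-plate cutoff, the mean inhibition of test compounds on that plate plus 3 SD, cut at about 49% in these data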;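 note: 0% = DMSO plus EC80 beta-PEA response and 100% = DMSO alone without agonist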
Target sequence (Q96RJ0 whole entry, looked up): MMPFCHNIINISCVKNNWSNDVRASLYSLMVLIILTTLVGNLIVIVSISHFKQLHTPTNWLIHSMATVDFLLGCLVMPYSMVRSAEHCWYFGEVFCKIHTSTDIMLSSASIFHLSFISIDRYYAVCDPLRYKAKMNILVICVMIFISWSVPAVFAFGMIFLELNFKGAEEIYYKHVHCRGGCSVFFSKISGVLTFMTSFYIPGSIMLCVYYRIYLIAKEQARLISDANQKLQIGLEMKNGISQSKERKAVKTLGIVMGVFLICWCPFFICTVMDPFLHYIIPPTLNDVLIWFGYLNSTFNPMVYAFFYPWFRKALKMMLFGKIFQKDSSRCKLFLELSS
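Test system: CHO RD-HGA16 cells bearing hTAAR1 | Reagent: β-PEA, EC80 | Compound dosing: 3 µM, single point | Schedule: Dye loading 75 min at 37 °C, then 30 min room temperature | Signal: Calcium fluorescence with Fluo-8 | Evaluation: Percent inhibition of PEA-evoked calcium signal, max/basal emission ratio | Control set: DMSO-only wells and EC80 β-PEA-stimulated wells | Repeats: Singlicate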
GPR7 antagonist: antagonists of human GPR7 (neuropeptides B/W receptor 1). GPR7-expressing cells, fluorescence antagonist assay. actives 1.1% (n = 290,000). AID 1861. P48145. inhibition, % at 4.4 µM; in the data active = inhibition above about 16%, passing the limit was not always enough;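 note: cells stimulated with the agonist NPW; 0% = agonist with vehicle and 100% = vehicle without agonist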
Target sequence (P48145 whole entry, looked up): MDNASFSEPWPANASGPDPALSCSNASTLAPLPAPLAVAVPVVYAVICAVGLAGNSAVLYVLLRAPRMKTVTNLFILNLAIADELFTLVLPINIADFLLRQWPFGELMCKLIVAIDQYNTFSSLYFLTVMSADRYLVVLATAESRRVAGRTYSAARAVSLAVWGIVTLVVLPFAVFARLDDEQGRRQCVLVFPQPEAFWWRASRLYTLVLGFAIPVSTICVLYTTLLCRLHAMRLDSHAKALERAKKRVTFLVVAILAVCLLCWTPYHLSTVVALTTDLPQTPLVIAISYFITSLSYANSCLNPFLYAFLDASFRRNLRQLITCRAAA
TAAR1 agonist: human TAAR1 agonism | activation, % at 3 µM | actives 0.99% (n = 360,000) | CHO RD-HGA16 TAAR1, Fluo-8 calcium fluorescence; vehicle wells 0%, saturating PEA agonist 100% | Q96RJ0;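 active = activation above the mean activation of all test compounds in the run plus 3 SD, cut at about 38% in these data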
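System: CHO-derived RD-HGA16 cells with stable Gα16 and human TAAR1 / Times: 17-24 h plating, Fluo-8 75 min 37 °C, 30 min RT / Technique: calcium-sensitive Fluo-8 signal, excitation 470-495, emission 515-575 nm / Measure: % activation relative to PEA EC100 response / Benchmarks: DMSO and PEA EC100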
OX1R Ca confirm: OX1R (human) antagonism, confirmed; CHO/OX1R cells, orexin A calcium Fluo-8 fluorescence; shares compounds with OX1R antag-2; actives 38% (n = 1,100); inhibition, % at 5 µM; in the data active = inhibition above about 29%;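 note: 0% = agonist challenge alone and 100% = reference antagonist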
CHO Ca triplic: signal in parental CHO cells, OX1R antagonist counter-screen; shares compounds with OX1R antag-2; parental CHO-K1, ATP-induced calcium, Fluo-8 fluorescence; inhibition, % at 5.6 µM; actives 9.3% (n = 1,100); AID 492965;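 active = inhibition above a per-plate limit, the mean inhibition of that plate's test compounds plus 3 SD, cut at about 25% in these data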;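 note: 0% = ATP challenge with DMSO and 100% = DMSO without ATP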
OX1R HTRF confirm: confirmation of human orexin 1 receptor antagonists, HTRF format. OX1R-expressing cells, HTRF antagonist assay. AID 492964. inhibition, % at 6.6 µM. actives 49% (n = 1,800). shares compounds with OX1R antag-1; in the data active = inhibition above about 55%;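 note: CHO cells expressing OX1R stimulated with orexin A at about EC80; 0% = agonist challenge alone and 100% = reference antagonist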
CHO-K1 HTRF: counter-screen: parental CHO-K1 HTRF response. shares compounds with OX1R antag-1. parental CHO-K1 cells, HTRF counterscreen. actives 48% (n = 1,800). inhibition, % at 6.6 µM; in the data active = inhibition above about 17%;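 note: 0% = agonist challenge with vehicle and 100% = vehicle alone without agonist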
The depositor's hits bear a star; . = no result shown. Shown are actives, neighbours in structure and some others; about 4.6% of the full set was active somewhere.

SMILES	CHO parental Ca	OX1R antag-1	OX1R antag-2	TAAR1 antagonist	GPR7 antagonist	TAAR1 agonist	OX1R Ca confirm	CHO Ca triplic	OX1R HTRF confirm	CHO-K1 HTRF
CCOC(=O)N1CCN(C(=O)C[C@@H]2C[C@@]3(C(=O)OCC)CCC=C3N(Cc3cccc4ccccc34)C2=O)CC1	.	.	.	-7	.	3	.	.	.	.
CCOc1ccccc1NC(=O)c1ccc(OCC)c([N+](=O)[O-])c1	-18	22	8	9	-3	10	.	.	.	.
Cc1cc2c(nc1C)CCCN2S(=O)(=O)c1ccc(F)cc1	.	.	.	1	.	-1	.	.	.	.
C=CCn1c(SCc2ccc(C(=O)Nc3nccs3)cc2)nnc1-c1ccc(C)c(Cl)c1	3	79*	70*	65*	-8	8	69*	18	82*	1
CC(C)(C)OC(=O)N1CCCN(C(c2ccnc3ccccc23)c2nnnn2-c2ccc3c(c2)OCCO3)CC1 (centres undefined)	.	.	.	-17	.	10	.	.	.	.
COc1ccc(NC(=O)c2cc([N+](=O)[O-])ccc2O)cc1	15	70*	33	-3	-17	8	14	0	27	7
Cn1c(=O)oc2cc(S(=O)(=O)N3CCN(c4ccccc4F)CC3)ccc21	3	10	5	-11	5	3	.	.	.	.
CCN(CC)c1ccc(/C=N/NC(=O)c2nnn(-c3nonc3N)c2C(C)C)c(O)c1	-2	96*	59*	16	-19	1	16	-10	69*	5
CC(=O)Cc1nsc(NC(=O)c2ccc(-c3ccccc3Cl)o2)n1	-26	80*	61*	6	-2	6	3	8	40	7
CC(=O)Nc1cccc(OCC(=O)Nc2ccccc2)c1	2	-3	4	-7	13	11	.	.	.	.
N#Cc1ccccc1COC(=O)CCN=C1NS(=O)(=O)c2ccccc21	-4	2	-6	5	.	5	.	.	.	.
Cc1cccc2cc(C#N)c(NCCNS(=O)(=O)c3ccc4c(c3)OCCO4)nc12	-2	73*	34	10	1	16	32*	-5	64*	5
CC1CN(C(=O)c2cc(Br)c(Br)s2)CC(C)O1 (centres undefined)	-11	15	9	-8	.	3	.	.	.	.
Cc1ccc2nc(SCC(=O)c3c(C)[nH]c4ccccc34)[nH]c2c1	-11	89*	32	28	-3	9	29*	-5	78*	-1
CN(C)c1cc(-c2ccc(Cl)cc2)oc(=O)c1Cl	-16	16	-32	0	-13	-1	.	.	.	.
CCc1nc2c(OCc3ccc(C(F)(F)F)cc3)cccn2c1N(C)C(=O)c1ccc(C)cc1	.	.	.	-20	.	-1	.	.	.	.
Cc1cc(NS(=O)(=O)c2ccc(NC(=O)CN3C(=O)NC(C)(c4ccccc4)C3=O)cc2)nc(C)n1 (centres undefined)	-4	21	26	-12	.	2	4	1	.	.
COc1ccc(/C=C/C(=O)OCC(=O)c2c(C)[nH]c3ccccc23)cc1OC	-15	76*	49*	-7	5	2	44*	-10	80*	3
COCCn1c(=O)[nH]c2cc(C(=O)N3CCN(c4cccc(Cl)c4)CC3)ccc2c1=O	13	7	25	0	-4	6	-2	-1	.	.
COc1ccccc1C(=O)Nc1ccc2nc3n(c(=O)c2c1)CCCC3	-1	95*	36	-5	-14	1	31*	-4	97*	11
Cc1ccc(NC(=O)CSc2nnc(CNC(=O)c3ccco3)o2)cc1Cl	11	1	-21	4	8	6	.	.	.	.
CSc1nsc(N/N=C/c2ccccc2)c1C#N	7	12	-10	-10	-14	8	.	.	.	.
COc1ccc(Br)cc1/C=C/C(=O)Nc1ccc2ccccc2c1	-5	91*	46*	22	-5	3	29	-4	89*	9
CCOC(=O)C1=CC[C@@H](c2cccc(C)c2)N(S(=O)(=O)c2ccc(C)cc2)[C@H]1C(=O)OCC	-6	22	36	-4	.	10	-10	2	.	.
O=C(OCc1cc(=O)n2c(n1)sc1ccccc12)c1cccc(O)c1	14	97*	34	17	-9	5	52*	-9	86*	6
SMILES	CHO parental Ca	OX1R antag-1	OX1R antag-2	TAAR1 antagonist	GPR7 antagonist	TAAR1 agonist	OX1R Ca confirm	CHO Ca triplic	OX1R HTRF confirm	CHO-K1 HTRF
Cc1ccc(-c2nnc(NCc3nc4ccccc4[nH]3)c3ccccc23)cc1S(=O)(=O)N(C)C	-28	15	-10	22	-9	5	.	.	.	.
O=C(Nc1ccc2c(c1)N(S(=O)(=O)c1cccs1)CCC2)c1c(F)cccc1F	-3	69*	20	-41	.	2	37*	1	66*	3
COc1ccc(NC(=O)c2ccc3c(=O)n(CC4CCCO4)c(=S)[nH]c3c2)c(OC)c1 (centres undefined)	3	25	2	8	-2	0	.	.	.	.
Nc1nc2ccc(-c3nc4ccccc4o3)cc2s1	-12	97*	72*	3	2	5	32*	-4	89*	5
CCn1c(SCC(=O)Nc2cc3oc4ccccc4c3cc2OC)nnc1-c1cccs1	-25	83*	50*	-4	-3	1	49*	-11	89*	6
O=c1c2ccccc2nc(COc2ccccc2)n1/N=C/c1ccco1	-35	29	-35	38	3	9	.	.	.	.
CN(Cc1c(C(=O)N/N=C/c2cccs2)nnn1-c1nonc1N)c1ccccc1	-22	82*	55*	-14	-16	34	32*	0	89*	6
Cn1c2ccccc2c(=O)c2cc(C#Cc3cccc(N)c3)ccc21	-11	92*	55*	.	.	.	40*	6	88*	13
CSc1cccc(N2CC(C(=O)NCCN3C(=O)S/C(=C\c4cccnc4)C3=O)CC2=O)c1 (centres undefined)	-10	145*	33	1	.	0	67*	-6	112*	33*
CCn1c(SCC(=O)Nc2nc(-c3ccccc3)cs2)nnc1-c1ccccc1	-14	62*	54*	26	-11	5	15	2	72*	0
